Converted amounts (≈) assume the structure as drawn. “Also recorded” adds a separate entry of the source.
Legend:
Huh-5-2 cells [1] = experiment: microscopic examination of cell morphology in the replicon assay; assay type: cell-based; settings: 72 h of compound treatment
[2] = test system: genotype 1b HCV subgenomic replicon in Huh-5-2 cells; assay type: cell-based, hepatitis C virus
recombinant NS5BCΔ21 1b = recombinant NS5BCΔ21 1b (Hepatitis C virus genotype 1b, UniProt O92972); experiment: NS5B primer dependent elongation; assay type: biochemical
[3] = target: recombinant NS5BCΔ21 mutant M423T (Hepatitis C virus genotype 1b, UniProt O92972, M2842T); experiment: NS5B mutant counterscreen assay, M423T; assay type: biochemical; settings: M423T relative to NS5B WT (IC50 = 4.3 μM)
Huh-9-13 cells = experiment: vital stains; assay type: cell-based
Procedure, shortened: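 Huh-9-13 replicon cells seeded at 25.000 cells/dish in complete DMEM without G418. Next day, treated with test compound (90 μM), an NS3 protease inhibitor (15 μM) or DMSO for 3 days at 37 °C, 5% CO2. Stained 30 min with Nile Red (2 μg/mL), monodansylcadaverine (50 μM) or LipidTOX Red (1/1000), then imaged live by confocal microscopy.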

[4] = thermodynamic and kinetic water solubility; assay type: physicochemical
Procedure, shortened: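 Test compound solutions shaken in a shaker bath for 48 h at room temperature, then filtered. Dissolved compound quantified by LC–UV–MS against calibration curves made from standard solutions in methanol. Determinations in triplicate.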

Huh-5-2 cells [5] = experiment: MTS assay of antimetabolic effect, Huh-5-2; assay type: cell-based; settings: data not shown

| Compound | effect on cell morphology (microscopic analysis) (Huh-5-2 cells [1]) | assessment of anti-HCV activity in the replicon assay (in words) [2] | anti-NS5B activity (in words) (recombinant NS5BCΔ21 1b) | fold more active than o-chlorine derivative 2c (NS5B) (recombinant NS5BCΔ21 1b) | other results |
| --- | --- | --- | --- | --- | --- |
| Cc1ccc(-n2nc(C(=O)Nc3ccc(NS(C)(=O)=O)cc3)c3c2-c2ccccc2S(=O)(=O)N3C)cc1 [2h, 4-Methyl-1-(4-methylphenyl)-N-{4-[(methylsulfonyl)amino]phenyl}-1,4-dihydropyrazolo[4,3-c][1,2]benzothiazine-3-carboxamide 5,5-Dioxide] | did not display any significant effects on cell morphology; also recorded: did not display any antimetabolic and cell morphology alteration effects | selective anti-HCV activity without any antimetabolic effect |  |  |  |
| COc1ccc(-n2nc(C(=O)Nc3ccc(NS(C)(=O)=O)cc3)c3c2-c2ccccc2S(=O)(=O)N3C)cc1 [2k, 1-(4-Methoxyphenyl)-4-methyl-N-{4-[(methylsulfonyl)amino]phenyl}-1,4-dihydropyrazolo[4,3-c][1,2]benzothiazine-3-carboxamide 5,5-Dioxide] | did not display any significant effects on cell morphology | selective anti-HCV activity without any antimetabolic effect | inactive |  | inhibition at 50 µM (recombinant NS5BCΔ21 1b; read-out: inhibition of NS5B RdRp activity, screen at 50 μM): < 50% |
| CN1c2c(C(=O)Nc3ccc(NS(C)(=O)=O)cc3)nn(-c3cccc(Cl)c3)c2-c2ccccc2S1(=O)=O [2a, 1-(3-Chlorophenyl)-4-methyl-N-{4-[(methylsulfonyl)amino]phenyl}-1,4-dihydropyrazolo[4,3-c][1,2]benzothiazine-3-carboxamide 5,5-Dioxide] |  | selective anti-HCV activity without any antimetabolic effect |  | about 4 fold | fold change [3]: ~2; fold higher NS5B inhibitory activity than parent compound 1 (recombinant NS5BCΔ21 1b): about 5 fold; induction of multilamellar bodies (monodansylcadaverine stain) (Huh-9-13 cells; 90 μM): did not induce multilamellar bodies; neutral lipids content (Nile Red and LipidTOX red stain) (Huh-9-13 cells; 90 μM): significantly altered the neutral lipids content; solubility kinetic at 48 h ([4]; kinetic from dmso stock): 0.275 µM (≈ 0.154 µg/mL); solubility thermodynamic at 48 h ([4]; thermodynamic from solid): 0.00398 µM (≈ 0.00222 µg/mL) |
| CN1c2c(C(=O)Nc3ccc(OCC(N)=O)cc3)nn(-c3cccc(F)c3)c2-c2ccccc2S1(=O)=O [compound 4, N-[4-(Amino-2-oxoethoxy)phenyl]-1-(3-fluorophenyl)-4-methyl-1,4-dihydropyrazolo[4,3c][1,2]benzothiazine-3-carboxamide 5,5-Dioxide] |  |  | inactive |  | antimetabolic effect after dose–response curve analysis (Huh-5-2 cells [5]): displayed antimetabolic effect |
| CN1c2c(C(=O)Nc3ccc(NS(C)(=O)=O)cc3)nn(-c3ccc(Cl)cc3)c2-c2ccccc2S1(=O)=O [2b, 1-(4-Chlorophenyl)-4-methyl-N-{4-[(methylsulfonyl)amino]phenyl}-1,4-dihydropyrazolo[4,3-c][1,2]benzothiazine-3-carboxamide 5,5-Dioxide] | did not show any significant cell morphological alterations; also recorded: did not display any significant effects on cell morphology; also recorded: did not exhibit any cell morphological alterations; also recorded: did not show any significant alteration in cell morphology; also recorded: did not display any antimetabolic and cell morphology alteration effects | selective anti-HCV activity without any antimetabolic effect |  | ~2 fold | SI (ratio of CC50 to EC50) [2]: > 28; induction of phospholipidosis/steatosis (different stainings) (Huh-9-13 cells): induced pospholipidosis/steatosis |

— paper PMC4203399 (Journal of Medicinal Chemistry, 2014)
